Measurements: ChEMBL document CHEMBL1157968, “Chemical and cytotoxic constituents from the leaves of Cinnamomum kotoense” (2006)

Assays:
Type in all cases: functional
HeLa [1] = assay: Cell cycle arrest in human HeLa cells pretreated with 10 uM Dexamethasone for 1 hr assessed as G2/M phase accumulation at 100 uM after 24 hrs by FACS
Method in brief: (§1)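 HeLa cells pretreated for 1 h with the listed agent (10 mM GSH ethyl ester, 10 µM dexamethasone, 10 µM pifithrin, 100 µM Boc-Asp(OMe)-fmk or 5 µM cyclosporin A), then given 100 µM compound for 24 h. Cells fixed in PBS-MeOH, stained with PI/RNase and analysed by flow cytometry for DNA content. At least three experiments, one representative shown.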

HeLa [2] = assay: Cell cycle arrest in human HeLa cells assessed as G2/M phase accumulation at 25 after 24 hrs by FACS
Method in brief: (§2)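 HeLa cells seeded 5 × 10^5 per dish 48 h ahead in DMEM with 10% FCS, then exposed to compound for 24 h (DMSO 0.1% final). Adherent and floating cells pooled, fixed in PBS-MeOH (1:2) at 4 °C for at least 18 h, and stained with PI (50 µg/mL) plus RNase A for 30 min at room temperature. Flow cytometry at 488 nm excitation, doublets gated out; phase percentages taken from DNA histograms.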

HeLa [3] = assay: Cell cycle arrest in human HeLa cells assessed as subG1 phase accumulation at 25 uM after 24 hrs by FACS; method in brief: as §2
HeLa [4] = assay: Cell cycle arrest in human HeLa cells assessed as subG1 phase accumulation at 50 uM after 24 hrs by FACS; method in brief: as §2
HeLa [5] = assay: Cell cycle arrest in human HeLa cells assessed as G1 phase accumulation at 100 uM after 24 hrs by FACS; method in brief: as §2
HeLa [6] = assay: Induction of apoptosis in human HeLa cells assessed as increase in intracellular hydrogen peroxide level at 100 uM after 1 hr by FACS relative to untreated control
Method in brief: (§3)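 HeLa cells at 80% confluence were refed and exposed to 100 µM for 1, 3 or 24 h. They were loaded with 10 µM DCFH-DA for 30 min in the dark, trypsinized and resuspended in PBS. DCF fluorescence was measured by flow cytometry and expressed as fold versus untreated cells. At least three experiments.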

HeLa [7] = assay: Induction of apoptosis in human HeLa cells assessed as increase in intracellular hydrogen peroxide level at 100 uM after 3 hrs by FACS relative to untreated control; method in brief: as §3
HeLa [8] = assay: Induction of apoptosis in human HeLa cells assessed as increase in intracellular hydrogen peroxide level at 100 uM after 24 hrs by FACS relative to untreated control; method in brief: as §3
HeLa [9] = assay: Induction of apoptosis in human HeLa cells assessed as increase in intracellular peroxide level at 100 uM after 3 hrs by FACS relative to untreated control; method in brief: as §3
HeLa [10] = assay: Induction of apoptosis in human HeLa cells assessed as increase in intracellular nitric oxide level at 100 uM after 24 hrs by FACS relative to untreated control
Method in brief: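 HeLa cells at 80% confluence were exposed to 100 µM for 1, 3 or 24 h and then stained with 1 µM DAF-2 for 10 min in the dark. After trypsinization, DAF-2 fluorescence was measured by flow cytometry and taken as fold versus untreated cells. At least three experiments.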

HeLa [11] = assay: Induction of apoptosis in human HeLa cells assessed as number of cells with decreased mitochondrial membrane potential at 100 uM after 9 hrs by measuring rhodamine 123 fluorescence intensity; parameters: scale not given: the % may be the effect or the level left
Method in brief: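 Cells in DMEM/10% FCS, medium renewed at 80% confluence, then 100 µM agent (0.1% DMSO final) for 1–24 h. Stained with 5 µM rhodamine 123 for 30 min in the dark, washed, trypsinized and resuspended in PBS; flow cytometry, percentage of cells with weak rhodamine 123 staining (reduced ΔΨm); at least three experiments, representative shown.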

HeLa [12] = assay: Induction of apoptosis in human HeLa cells assessed as increase caspase 3/7 activities at 100 uM after 12 hrs by FACS relative to control
Method in brief: (§4)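 After 3–24 h exposure at 100 µM, HeLa cells were trypsinized. 1 × 10^6 cells in DMEM were mixed 1:1 with Z-DEVD-R110 substrate reagent and incubated 1 h at 37 °C, then washed. Released R110 read per cell by flow cytometry (ex 488/em 520 nm) and expressed as fold over untreated cells. At least three runs.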

HeLa [13] = assay: Induction of apoptosis in human HeLa cells assessed as increase caspase 3/7 activities at 100 uM after 24 hrs by FACS relative to control; method in brief: as §4
HeLa [14] = assay: Induction of apoptosis in human HeLa cells assessed as increase p53 expression at 100 uM after 3 hrs by FACS
Method in brief: (§5)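 HeLa seeded at 5 × 10^5 cells/dish 48 h before, in DMEM with 10% FCS; medium renewed at 60% confluence, then 100 µM agent (0.1% DMSO final) for 0–24 h. Pooled floating and adherent cells fixed in 1% paraformaldehyde (15 min, 4 °C), permeabilized in 70% EtOH (30 min, 4 °C), then FITC-conjugated mouse anti-p53 mAb (1 h, 37 °C), PI/RNase counterstain; flow cytometry, % p53-positive cells; ≥3 experiments.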

HeLa [15] = assay: Induction of apoptosis in human HeLa cells assessed as increase p53 expression at 100 uM after 24 hrs by FACS; method in brief: as §5
HeLa [16] = assay: Induction of apoptosis in human HeLa cells at 100 uM after 24 hrs by TUNEL assay
Method in brief: (§6)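 HeLa in DMEM/10% FCS, untreated or pretreated 1 h with listed inhibitor, then 100 µM agent (0.1% DMSO final) for 24 h. Pooled cells fixed in 1% paraformaldehyde (30 min, 4 °C), 70% EtOH (30 min, −20 °C); strand breaks labelled with TdT/fluorescein-BrdUTP (1 h, 37 °C), PI/RNase counterstain; flow cytometry, % apoptotic cells; ≥3 experiments.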

HeLa [17] = assay: Induction of apoptosis in human HeLa cells pretreated with 10 mM glutathione ethyl ester for 1 hr at 100 uM after 24 hrs by TUNEL assay; method in brief: as §6
HeLa [18] = assay: Cell cycle arrest in human HeLa cells pretreated with 10 mM glutathione ethyl ester for 1 hr assessed as G1 phase accumulation at 100 uM after 24 hrs by FACS; method in brief: as §1
HeLa [19] = assay: Cell cycle arrest in human HeLa cells pretreated with 100 uM Boc-Asp(OMe)-fmk for 1 hr assessed as G1 phase accumulation at 100 uM after 24 hrs by FACS; method in brief: as §1
HeLa [20] = assay: Cell cycle arrest in human HeLa cells pretreated with 5 uM cyclosporin A for 1 hr assessed as G1 phase accumulation at 100 uM after 24 hrs by FACS; method in brief: as §1
HeLa [21] = assay: Cell cycle arrest in human HeLa cells pretreated with 10 uM pifithrin-alpha for 1 hr assessed as S phase accumulation at 100 uM after 24 hrs by FACS; method in brief: as §1

Question: `CCCCCCCCCCCCC/C=C(/C(=O)OC)[C@@H](O)C(C)=O` [SECOKOTOMOLIDE A] was tested. Which Activity (HeLa [1]) did it give?
Answer: Its Activity is 12.3%.

Question: What about the Activity (HeLa [2]) of the same molecule?
Answer: The Activity was 28.7%.

Question: And the Activity (HeLa [3])?
Answer: Its Activity is 47.7%.

Question: And the Activity (HeLa [4])?
Answer: The Activity was 61.2%.

Question: And the Activity (HeLa [5])?
Answer: Its Activity is 65.2%.

Question: And the “fold change (FC)” value (HeLa [6])?
Answer: The value was 3.4.

Question: And the “fold change (FC)” value (HeLa [7])?
Answer: The value was 2.9.

Question: What about the “fold change (FC)” value (HeLa [8]) of the same molecule?
Answer: The value was 3.9.

Question: What about the “fold change (FC)” value (HeLa [9]) of the same molecule?
Answer: The value was 2.9.

Question: And the “fold change (FC)” value (HeLa [10])?
Answer: Its value is 2.1.

Question: What about the Activity (HeLa [11]) of the same molecule?
Answer: Its Activity is 42.4%.

Question: What about the “fold change (FC)” value (HeLa [12]) of the same molecule?
Answer: The value was 4.6.

Question: What about the “fold change (FC)” value (HeLa [13]) of the same molecule?
Answer: Its value is 1.7.

Question: And the Activity (HeLa [14])?
Answer: Its Activity is 0.5%.

Question: And the Activity (HeLa [15])?
Answer: Its Activity is 28.8%.

Question: What about the Activity (HeLa [16]) of the same molecule?
Answer: Its Activity is 72.3%.

Question: What about the Activity (HeLa [17]) of the same molecule?
Answer: Its Activity is 5.43%.

Question: What about the Activity (HeLa [18]) of the same molecule?
Answer: Its Activity is 80%.

Question: What about the Activity (HeLa [19]) of the same molecule?
Answer: Its Activity is 60.6%.

Question: And the Activity (HeLa [20])?
Answer: The Activity was 47.7%.

Question: And the Activity (HeLa [21])?
Answer: Its Activity is 48.5%.
